Compounds with a hit are over-represented: about 10% of the library has one in this group of screens.
L major viab – inhibitors of Leishmania major promastigote growth; hit rate 9% among 200,000; inhibition, % at 10 µM; Leishmania major promastigotes, resazurin fluorescence viability; AID 1063; in the data active = inhibition above about 50%;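 also: promastigotes grown with compound for 44 hours at 28 °C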
PMI activator – phosphomannose isomerase (human) activation; purified human PMI, coupled resazurin fluorescence, 20 min; hits give high values; 1 = vehicle control, 0 substrate-free wells; activation factor at 20 µM; hit rate 0.005% among 190,000;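 active = activation factor of 2 or more at 20 µM, relative to plate controls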
Target sequence (P34949 whole entry, looked up): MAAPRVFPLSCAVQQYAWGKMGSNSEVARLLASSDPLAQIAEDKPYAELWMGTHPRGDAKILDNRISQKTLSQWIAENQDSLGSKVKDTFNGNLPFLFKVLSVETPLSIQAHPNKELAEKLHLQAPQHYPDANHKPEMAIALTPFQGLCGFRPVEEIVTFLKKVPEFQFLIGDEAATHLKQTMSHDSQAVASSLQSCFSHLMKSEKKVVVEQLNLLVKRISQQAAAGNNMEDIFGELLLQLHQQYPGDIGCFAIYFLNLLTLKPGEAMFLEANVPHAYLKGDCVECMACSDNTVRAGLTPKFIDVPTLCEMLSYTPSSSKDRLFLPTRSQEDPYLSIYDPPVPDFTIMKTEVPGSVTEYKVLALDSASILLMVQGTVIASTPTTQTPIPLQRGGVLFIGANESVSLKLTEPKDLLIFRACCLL
Diaph act CS – activates diaphorase or chemically reduces, flagging diaphorase assay artifacts. AID 1229. Diaphorase/resazurin coupled assay, resorufin fluorescence, 16 min; hits give high values; 1 = vehicle wells, 0 = NADH-free wells. hit rate 0.005% among 190,000. activation factor at 20 µM;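 active = diaphorase activity raised at least twofold by the compound at 20 µM; inactive = activation factor below 2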
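Assay system: Purified diaphorase enzyme from Clostridium kluyveri | Amount: Enzyme 0.07 U/mL final | Dosing: Compound 20 µM once, DMSO 1% | Timing: 16 min reaction at room temperature | Detection: Fluorescence, excitation 544 nm and emission 590 nm | Evaluation: Higher resorufin formation from activation or reduction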
PMI act satM6P – PMI (human) activation, high substrate | hit rate 0.34% among 190,000 | coupled PMI enzyme assay, resazurin fluorescence, 20 min; hits give high values; 1 = untreated enzyme, 0 = substrate-free blank | activation factor at 20 µM | P34949;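 active = activation factor of 2 or more at 20 µM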
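Test system: human phosphomannose isomerase with PGI, G6PDH, diaphorase coupling enzymes; amount: 15 ng/mL PMI; incubation: enzyme reaction with compound 20 min at room temperature; technique: resorufin fluorescence (Ex 544/Em 590 nm) from resazurin via diaphorase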
WT yeast gro inh – growth inhibition of WT yeast, mitochondrial fusion screen; mitochondrial fusion phenotypic screen, WT strain; inhibition, % at 10 µM; hit rate 2.1% among 190,000; AID 1362; in the data active = inhibition above about 58%; tested in S. cerevisiae
Numbers without * were called inactive; . = no result shown.

SMILES	L major viab	PMI activator	Diaph act CS	PMI act satM6P	WT yeast gro inh
Cc1ccc2[nH]c(=O)c(CN(CCCN(C)C)C(=O)Nc3ccc(Cl)cc3)cc2c1	90*	1	1	0.9	9
O=C(Nc1cccnc1)c1ccc(Oc2ccccc2)cc1	90*	0.9	0.9	0.9	41
CCSc1nnnn1-c1ccccc1	-4	1	0.9	1	1
COCCn1c(SCCN2CCCCC2)nc2ccccc2c1=O	100*	1	0.8	1.1	-2
COc1cc(/C=N/Nc2ccccc2)ccc1OC(=O)c1cccs1	12	1.5	0.9	2.2*	25
CC1(C)CC(=O)C2=C(C1)Nc1cc3c(cc1C2c1ccc2c(c1)OCO2)OCO3 (centres undefined)	99*	0.8	0.7	0.9	-3
COc1ccc(/C=N/NC(=S)Nc2ccccc2)cc1COc1ccc(F)cc1F	55*	0.9	0.8	0.9	16
O=S(=O)(c1cnccc1N1CCN(/N=C/c2ccccc2)CC1)N1CCCCC1	50*	0.8	0.8	0.9	-6
c1cc2c3c(cccc3c1)NC1(CCCCCC1)N2	13	0.8	0.7	0.9	11
CC(=O)Nc1ccccc1OCC(=O)NC(C)c1ccccc1 (centres undefined)	4	1.1	1	1	-5
Cc1cc(C)cc(N=Cc2[nH]c3ccc(Br)c(Cl)c3c2O)c1	-1	1.1	0.8	0.8	5
Cc1ccc(/C=C(\C#N)C(=O)N2CCCC2)c(C)c1	31	1.1	1.1	1	-13
O=C(c1cc2ccccc2c(=O)o1)N1CCCCCC1	-3	1	0.9	1	-15
O=C(c1cccs1)N1CCc2ccccc2C1	-5	.	.	.	4
CC(=O)Nc1ccc(-c2csc(NC(C)c3ccccc3)n2)cc1 (centres undefined)	8	1.1	1	1.2	6
COc1cccc(CC2(CO)CCCN(C/C=C/c3ccccc3OC)C2)c1 (centres undefined)	41	0.8	0.9	0.9	6
CC(C)CCNC(=O)C1CCN(c2nc3ccccc3o2)CC1	0	1	1	1	-9
CCCNCC1COc2ccccc2O1 (centres undefined)	39	1.1	1	1.1	-7
CN(c1ccccc1)S(=O)(=O)c1ccc(C(=O)Nc2nccs2)cc1	5	0.9	0.8	0.9	5
Nc1nc(SCC(=O)Nc2ccc(Cl)cc2)[nH]c(=O)c1-c1ccccc1	-4	1.1	0.9	1	-3
CCOc1ccccc1NC(=O)/C=C/C(N)=O	100*	1	1	1	5
CCN(CC)CC(C)CNC(=O)CC(C(=O)N1CCc2ccccc21)n1ccnc1 (centres undefined)	-4	1	0.9	0.9	18
Cc1cc(N)c(-n2cc3c(=O)n(C)c(=O)n(C)c3c2)cc1C	62*	1.2	0.8	1.4	24
COc1ccccc1N1CCN(C2CCN(S(=O)(=O)c3ccc(NC(C)=O)cc3)CC2)CC1	-2	1	0.8	1	-22
Cc1ccc(S(=O)(=O)N(C)c2ccc(OCC(=O)Nc3nnc(C4CC4)s3)cc2)cc1	96*	0.9	0.8	0.8	6
SMILES	L major viab	PMI activator	Diaph act CS	PMI act satM6P	WT yeast gro inh
COc1ccc(C2(O)CCN(CC(=O)Nc3nccs3)CC2)c(OC)c1	88*	0.8	1	0.9	-6
Cc1ccc(NC(=O)Nc2ccccc2C#N)c(Cl)c1	66*	1.1	0.9	1.1	-9
Cc1cccc(Nc2nnc(SCC(=O)Nc3cccnc3Cl)s2)c1	62*	1	0.9	1	14
O=C1C2CC=CCC2C(=O)N1c1ccc(NCCc2cccc(F)c2)c([N+](=O)[O-])c1 (centres undefined)	61*	0.9	0.8	0.9	2
CCN(CC)CCOC(=O)c1c(C)oc2ccc(OC)cc12	100*	1	1	1	12
CCN(c1cccc(C)c1)C(C(=O)Nc1ccc(OC)cc1)c1cc2c(cc1[N+](=O)[O-])OCO2 (centres undefined)	79*	0.7	1	0.5	17
O=C(NCC(c1cccnc1)N1CCN(c2ccc(F)cc2)CC1)c1ccco1 (centres undefined)	72*	1	0.9	0.9	-3
COc1ccc(-c2cc(C(=O)O)c3c(C)nn(-c4ccccn4)c3n2)cc1	-6	1.2	0.9	1.2	8
Cc1cccc(CCNS(=O)(=O)c2ccc(S(=O)(=O)N3CCCCC3)cc2)c1	0	0.9	0.9	0.9	15
Nc1[nH]n2c(=O)cc(-c3ccccc3)nc2c1N=Nc1ccccc1	98*	0.7	0.3	1	20
Cc1nn(CC(=O)Nc2cccnc2)c(=O)c2ccccc12	-6	0.9	0.8	0.5	-10
CCOC(=O)c1cc(-c2ccc(F)cc2)n(CC(=O)NCc2cccnc2)c1C	3	1.1	1.1	1.1	-7
Cc1sc(NC(=O)c2ccccc2)c(C(c2ccccn2)N2CCN(CCO)CC2)c1C (centres undefined)	3	0.9	0.9	0.8	9
CC(C)c1ccccc1NC(=O)COC(=O)/C=C/c1cccc([N+](=O)[O-])c1	-6	0.9	0.8	0.9	-3
O=c1ncn(-c2ccccc2F)c2ncccc12	-4	0.8	0.9	0.9	3
CCc1ccc(-c2cc(C(=O)N3N=C(C(F)F)CC3(O)C(F)F)c3ccccc3n2)cc1 (centres undefined)	71*	0.8	0.8	0.9	80*
Cc1ccc(Nc2nnc(SCC(=O)Nc3ccc(S(=O)(=O)N4CCOCC4)cc3)s2)cc1	40	0.9	0.8	0.9	-11
CCOc1ccc(/C=N/NC(=O)c2cc(-c3ccco3)nc3ccccc23)cc1	7	1.1	0.8	1.1	5
Cc1nn(-c2ccccn2)c2nc(-c3cccs3)cc(C(=O)N3CCOCC3)c12	84*	1	0.8	1	37
Cc1cc(C)c2c(CN3CCN(C/C=C/c4ccccc4)CC3)cc(=O)oc2c1	14	0.9	0.9	1	50
O=C(Cn1cnc2ccccc21)Nc1ccc(SC(F)F)cc1	10	0.9	0.8	0.8	-4
COc1ccc(N2CCN(C(=O)c3c(C)nn(-c4ccccc4)c3C)CC2)cc1	50*	1	0.9	1	-7
CC(=O)n1nc(-c2ccccc2)nc1NCc1cccs1	-5	1	0.9	1	-6
O=C(NNc1nc2cc3c(cc2s1)OCCO3)c1ccc(F)cc1	-6	1.1	0.9	1	-9
C=CCc1c(C)[nH]c2c(OC)cccc2c1=S	76*	0.9	0.8	0.8	67*
N=c1c2c(ncn1Cc1ccco1)Oc1c(ccc3ccccc13)C2c1ccccc1 (centres undefined)	57*	0.7	1	0.8	69*
CCOC(=O)c1c(C)[nH]c(C)c1C(=O)CSc1nnc(-c2ccncc2)n1C	-6	1.1	0.9	1	65*

Assay outcomes deposited in PubChem BioAssay by several laboratories.
